The source of these data is ChEMBL document CHEMBL4196152, “Controlling Ca2+ Permeable α-Amino-3-hydroxy-5-methyl-4-isoxazolepropionic Acid (AMPA) Receptors with Photochromic Ion Channel Blockers” (J Med Chem, 2018).

What all share (assay type): cell-based
Assay [1] concerns the target Glutamate receptor 1 (Rattus norvegicus) (UniProt P19490). The experiment in a line: Inhibition of rat GluA1 flip isoform expressed in Xenopus laevis oocytes assessed as inhibition of L-Glu-evoked currents at 100 nM under dark condition at -80 mV membrane potential by two electrode voltage-clamp assay. An outline of the steps:
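TEVC on stage V–VI Xenopus laevis oocytes injected with GluA1 cRNA (13–46 nL) and recorded 1–3 days later at −80 mV and 23 °C. Bath solution (mM): 115 NaCl, 2 KCl, 5 HEPES, 1.8 BaCl₂, pH 7.6. Antagonist was co-applied with 300 µM L-glutamate in a dark room. Current was normalized to agonist alone; mean ± SEM, n = 3–16 oocytes.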
In general terms: Two-electrode voltage clamp is typically applied to oocytes expressing channels or transporters.

The target of assay [2] is T1, Glutamate NMDA receptor; Grin1/Grin2a (Rattus norvegicus, UniProt P35439+Q00959). Kind of assay: Inhibition of rat GluN1a/GluN2A expressed in Xenopus laevis oocytes assessed as inhibition of L-Glu and Gly-evoked currents under illumination with blue light at 470 nanometer condition at -80 mV membrane potential by two electrode voltage-clamp assay. An outline of the steps: (§1)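 Oocytes injected with a 1:10 GluN1:GluN2A cRNA ratio and clamped at −80 mV by TEVC, 23 °C. Bath: 115 NaCl, 2 KCl, 5 HEPES, 1.8 BaCl2 (mM), pH 7.6. Antagonist co-applied with 100 µM L-Glu plus 100 µM glycine; response normalized to agonist alone. Dark runs done in a dark room. IC50 fitted with a Hill equation to pooled data from 3–10 oocytes.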

Assay [3] concerns the target T1, Glutamate NMDA receptor; Grin1/Grin2a. Kind of assay: Inhibition of rat GluN1a/GluN2A expressed in Xenopus laevis oocytes assessed as inhibition of L-Glu and Gly-evoked currents under dark condition at -80 mV membrane potential by two electrode voltage-clamp assay. An outline of the steps:
as §1

The target of assay [4] is T2, Glutamate receptor 1 (Rattus norvegicus, UniProt P19490). The experiment in a line: Inhibition of rat GluA1 flip isoform expressed in Xenopus laevis oocytes assessed as inhibition of L-Glu-evoked currents under illumination with blue light at 470 nanometer at -80 mV membrane potential by two electrode voltage-clamp assay. In outline: (§2)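 TEVC at −80 mV, 23 °C, on oocytes 1–3 days after cRNA injection. Bath: 115 NaCl, 2 KCl, 5 HEPES, 1.8 BaCl2 (mM), pH 7.6. Antagonist co-applied with 300 µM L-Glu; current normalized to agonist alone. Dark runs done in a dark room. IC50 from pooled data of 3–10 oocytes, fitted with a Hill equation. Single-concentration screens used 100 nM and 10 nM.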
T2 sequence (P19490 whole entry, canonical isoform): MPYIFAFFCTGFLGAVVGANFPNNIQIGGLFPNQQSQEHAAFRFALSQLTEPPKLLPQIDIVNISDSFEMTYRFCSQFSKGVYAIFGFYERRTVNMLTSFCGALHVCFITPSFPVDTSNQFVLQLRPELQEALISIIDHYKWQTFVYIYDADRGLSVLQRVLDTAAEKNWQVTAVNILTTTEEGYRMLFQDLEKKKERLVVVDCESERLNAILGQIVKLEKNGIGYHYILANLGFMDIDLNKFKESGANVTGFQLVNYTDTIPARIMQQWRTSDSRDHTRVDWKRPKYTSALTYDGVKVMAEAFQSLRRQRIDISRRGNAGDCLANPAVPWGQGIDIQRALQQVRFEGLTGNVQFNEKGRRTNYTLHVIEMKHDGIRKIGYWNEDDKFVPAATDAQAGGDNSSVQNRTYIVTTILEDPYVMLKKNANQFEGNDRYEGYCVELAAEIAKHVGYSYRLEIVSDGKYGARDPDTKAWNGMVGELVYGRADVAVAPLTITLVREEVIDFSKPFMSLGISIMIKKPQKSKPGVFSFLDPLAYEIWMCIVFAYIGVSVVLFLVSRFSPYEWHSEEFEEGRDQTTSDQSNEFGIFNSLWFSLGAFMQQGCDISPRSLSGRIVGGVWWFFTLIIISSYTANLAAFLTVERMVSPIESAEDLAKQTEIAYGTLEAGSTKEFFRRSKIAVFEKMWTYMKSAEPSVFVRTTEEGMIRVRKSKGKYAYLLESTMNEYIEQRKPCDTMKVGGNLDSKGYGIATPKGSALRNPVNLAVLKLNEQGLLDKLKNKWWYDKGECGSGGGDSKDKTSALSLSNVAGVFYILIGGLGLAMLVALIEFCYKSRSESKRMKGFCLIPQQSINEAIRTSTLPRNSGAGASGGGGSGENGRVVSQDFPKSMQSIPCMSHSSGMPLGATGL

Assay [5] deals with T2, Glutamate receptor 1. Kind of assay: Inhibition of rat GluA1 flip isoform expressed in Xenopus laevis oocytes assessed as inhibition of L-Glu-evoked currents under dark condition at -80 mV membrane potential by two electrode voltage-clamp assay. An outline of the steps:
as §2

The target in assay [6] is T3, Glutamate NMDA receptor; Grin1/Grin2a (Rattus norvegicus) (UniProt P35439+Q00959). The experiment in a line: Ratio of IC50 for inhibition of rat GluN1a/GluN2A expressed in Xenopus laevis oocytes under illumination with blue light at 470 nanometer condition to IC50 for inhibition of rat GluN1a/GluN2A expressed in Xenopus laevis oocytes under dark condition. An outline of the steps: as §1

Assay [7] concerns the target Glutamate receptor 1 (Rattus norvegicus) (UniProt P19490). Kind of assay: Inhibition of rat GluA1 flip isoform expressed in Xenopus laevis oocytes assessed as inhibition of L-Glu-evoked currents at 100 nM under illumination with blue light at 470 nanometer at -80 mV membrane potential by two electrode voltage-clamp assay. In outline: as §2
Assay [8] concerns the target T3, Glutamate NMDA receptor; Grin1/Grin2a (Rattus norvegicus). Kind of assay: Inhibition of rat GluN1a/GluN2A expressed in Xenopus laevis oocytes assessed as inhibition of L-Glu and Gly-evoked currents at 100 nM under illumination with blue light at 470 nanometer condition at -80 mV membrane potential by two electrode voltage-clamp assay. An outline of the steps:
as §1

Assay [9] shares this target. The experiment in a line: Inhibition of rat GluN1a/GluN2A expressed in Xenopus laevis oocytes assessed as inhibition of L-Glu and Gly-evoked currents at 100 nM under dark condition at -80 mV membrane potential by two electrode voltage-clamp assay. In outline:
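Xenopus laevis oocytes (stage V–VI) were injected with GluN1 and GluN2A cRNA at a 1:10 ratio. Two-electrode voltage clamp was done 1–3 days post-injection at −80 mV and 23 °C in 115 NaCl/2 KCl/5 HEPES/1.8 BaCl₂ (mM), pH 7.6. Antagonist was co-applied with 100 µM L-glutamate plus 100 µM glycine in a dark room. Current was normalized to agonist-only; mean ± SEM, n = 3–16.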

What is called inhibition is how much of the control response was suppressed. One may read the IC50 as the concentration at which inhibition is half-maximal.

Chain of Glutamate receptor 1 (Rattus norvegicus) (P19490 whole entry, canonical isoform): as above

Consider `CCN(CC)c1ccc(/N=N/c2ccc(C(=O)N[C@@H](CC(N)=O)C(=O)NCCCCCCCCCNCCCNC(=O)[C@@H](N)CCCNC(=N)N)cc2)cc1`, for which the inhibition in [1] lay within 20 to 50%.

Regarding `CN(C)c1ccc(/N=N/c2ccc(C(=O)N[C@@H](CC(N)=O)C(=O)NCCCCCCCCCNCCCNC(=O)[C@@H](N)CCCNC(=N)N)cc2)cc1`, in assay [1], the inhibition lay in the range of 20 to 50%.

For `CN(C)c1ccc(/N=N/c2cccc(C(=O)NCCCCCCCCCNCCCNC(=O)[C@@H](N)CCCNC(=N)N)c2)cc1`, in assay [1], the inhibition lay within 20 to 50%.

For the compound `CN(C)c1ccc(/N=N/c2ccc(C(=O)NCCCCCCCCCNCCCNC(=O)[C@@H](N)CCCNC(=N)N)cc2)cc1`, the inhibition in assay [1] is 20 to 50%.

As to `CCN(CC)c1ccc(/N=N/c2ccc(C(=O)N[C@@H](CC(N)=O)C(=O)NCCCCCCCCNCCCCNC(=O)[C@@H](N)CCCNC(=N)N)cc2)cc1`, the half-inhibitory concentration (IC50) came to 1200 nM in assay [2], 1100 nM in [3], 61 nM in [4] and 8 nM in assay [5]. The Ratio IC50 in [6] was found to be 8. Besides, the inhibition in [1] was 60%; in [7] it was 20%; in [8] it was < 5%; in assay [9] it was < 5%.

`N=C(N)NCCC[C@H](N)C(=O)NCCCCCCCCNCCCCNC(=O)[C@H](CC(N)=O)NC(=O)c1ccc(/N=N/c2ccccc2)cc1`: the inhibition in [9] is 70 to 80%.

Consider `CCN(CC)c1ccc(/N=N/c2cccc(C(=O)N[C@@H](CC(N)=O)C(=O)NCCCCNCCCCCCCCNC(=O)[C@@H](N)CCCNC(=N)N)c2)cc1`, for which the inhibition in [1] is > 70%.

Regarding `CCN(CC)c1ccc(/N=N/c2cccc(C(=O)NCCCCCCCCCNCCCNC(=O)[C@@H](N)CCCNC(=N)N)c2)cc1`, the inhibition in assay [1] lay in the range of 20 to 50%.

For the compound `CCN(CC)c1ccc(/N=N/c2cccc(C(=O)N[C@@H](CC(N)=O)C(=O)NCCCCCCCCCNCCCNC(=O)[C@@H](N)CCCNC(=N)N)c2)cc1`, in assay [1], the inhibition lay within 20 to 50%.

`CCN(CC)c1ccc(/N=N/c2ccc(C(=O)NCCCCCCCCCNCCCNC(=O)[C@@H](N)CCCNC(=N)N)cc2)cc1`: in assay [1], the inhibition was in the range of 20 to 50%.

In the case of `CN(C)c1ccc(/N=N/c2ccc(C(=O)N[C@@H](CC(N)=O)C(=O)NCCCCNCCCCCCCCNC(=O)[C@@H](N)CCCNC(=N)N)cc2)cc1`, the inhibition in assay [1] is > 70%.

As to `CN(C)c1ccc(/N=N/c2cccc(C(=O)N[C@@H](CC(N)=O)C(=O)NCCCCNCCCCCCCCNC(=O)[C@@H](N)CCCNC(=N)N)c2)cc1`, the inhibition in assay [1] was > 70%.

On to `N=C(N)NCCC[C@H](N)C(=O)NCCCNCCCCCCCCCNC(=O)c1cccc(/N=N/c2ccccc2)c1`, for which the inhibition in [9] lay within 70 to 80%.

For the compound `CN(C)c1ccc(/N=N/c2cccc(C(=O)N[C@@H](CC(N)=O)C(=O)NCCCCCCCCCNCCCNC(=O)[C@@H](N)CCCNC(=N)N)c2)cc1`, the inhibition in [1] lay within 20 to 50%.

Turning to `N=C(N)NCCC[C@H](N)C(=O)NCCCCCCCCNCCCCNC(=O)[C@H](CC(N)=O)NC(=O)c1cccc(/N=N/c2ccccc2)c1`, in [9], the inhibition lay in the range of 70 to 80%.
